# Source: PubChem
# Hits are enriched below; roughly 1.9% of the tested compounds scored in any of these assays.
# Autophagy HCS: autophagy modulation, high-content screen; MEF GFP-LC3 puncta imaging; test concentration mostly 10 µM; calls only at 10 µM (by protocol); 190,000 compounds, 0.98% hits; AID 463193;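 active = percentage of spot-positive cells more than 3 SD above its plate mean, without a fluorescence outlier flag or 80% toxicity; inconclusive = no clear call, values can overlap the other calls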;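 note: spot-positive cell cutoff set from DMSO-treated cells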
# b-catenin transl: alters nuclear translocation of beta-catenin in HeLa cells; nuclear translocation activity, % at 5 µM; immunofluorescence imaging; 190,000 compounds, 0.3% hits;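 active = nuclear translocation activity above 50% at 5 µM, with a well cell count of 50 or more; inconclusive = wells under 50 cells across six images, flagged as toxic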;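 note: per-cell ratio of nuclear to cytoplasmic median beta-catenin stain intensity; plate controls were DMSO negative control for no effect and GSK-3 inhibitor IX positive control for full effect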
#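 Technique: fluorescence imaging of beta-catenin antibody stain plus DAPI / Material: human HeLa cell line / Incubation: compound treatment 24 h, 37°C, 5% CO2 / Read-out basis: % activation of per-cell nuclear versus cytoplasmic median beta-catenin signal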
# HSV augment: increases HSV replication in cells | HSV replication augmentation in cells, fold increase | maximum fold increase | 220,000 compounds, 0.005% hits; in the data active = maximum fold increase above about 1.5; inconclusive = no clear call, values can overlap the other calls; tested in PC3 cells
# Furin inhibitor: blocks human furin protease activity. 220,000 compounds, 0.061% hits. P09958. inhibition, % at 20 µM or 30 µM. AID 463115. purified furin, fluorogenic substrate cleavage; in the data active = inhibition above about 25%
# Target sequence (P09958 108-714 limits assumed): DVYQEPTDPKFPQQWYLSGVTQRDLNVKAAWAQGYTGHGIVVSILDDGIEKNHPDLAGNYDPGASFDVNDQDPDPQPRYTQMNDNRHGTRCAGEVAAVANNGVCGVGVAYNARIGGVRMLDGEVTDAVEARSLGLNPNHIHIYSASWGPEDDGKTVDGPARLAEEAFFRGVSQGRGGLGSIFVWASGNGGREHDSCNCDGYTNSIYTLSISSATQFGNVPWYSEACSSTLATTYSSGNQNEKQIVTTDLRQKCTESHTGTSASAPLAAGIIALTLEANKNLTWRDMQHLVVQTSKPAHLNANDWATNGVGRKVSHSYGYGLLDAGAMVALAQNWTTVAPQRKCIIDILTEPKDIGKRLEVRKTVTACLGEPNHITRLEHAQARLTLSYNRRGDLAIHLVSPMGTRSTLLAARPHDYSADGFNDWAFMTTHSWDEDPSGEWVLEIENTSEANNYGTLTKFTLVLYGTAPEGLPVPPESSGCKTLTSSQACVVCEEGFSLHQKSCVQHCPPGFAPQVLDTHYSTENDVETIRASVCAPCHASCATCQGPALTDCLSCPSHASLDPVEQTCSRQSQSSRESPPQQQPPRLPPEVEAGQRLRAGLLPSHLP
# Insulin prom up: MIN6 insulin promoter up-regulation. MIN6 insulin promoter-GFP reporter, high-content imaging; stronger effect = higher value. z-score at 5 µM. 190,000 compounds, 0.3% hits. AID 1625;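 active = z-score above 3 at 5 µM with at least 500 cells counted in the well; inconclusive = wells under 500 cells, flagged as cytotoxic or low count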
# MT stabilize HCS: microtubule stabilizers in HeLa cells; 200,000 compounds, 0.83% hits; % tubulin-high responders, % at 10 µM; AID 2205; HeLa tubulin immunostaining HCS, 24 h; share of cells brighter than vehicle mean+2SD;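 active = plate Z-score above 3 for both tubulin-high and condensed-nucleus cell shares, with cell loss under 80%, at 10 µM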;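 note: anti alpha tubulin signal scored within the nucleus-defined area of each cell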
# Starred values were filed as active, the others as inactive; i = inactive; ? = inconclusive; · = no result shown; + = active, no number.
SMILES,Autophagy HCS,b-catenin transl,HSV augment,Furin inhibitor,Insulin prom up,MT stabilize HCS
Cc1cccc(-n2nnnc2SCn2nnc3ccccc3c2=O)c1,+,·,i,2.4,·,2.8
Cc1cc(/C=C2\SC(=S)NC2=O)c(C)n1-c1ccc(O)cc1,·,0.1,i,-7.6,3.66*,·
O=C(CC1C(=O)NCCN1C(=O)Nc1ccc(Cl)cc1)Nc1ccc(F)cc1 (centres undefined),+,1.4,i,-0.1,-0.93,1.7
CCOC(=O)c1c(-c2ccc(C)cc2)csc1NC(=O)/C(C#N)=C/c1ccc(O)c(OC)c1,+,0.2,?,-2.2,·,2.8
Cc1c(Cl)c([N+](=O)[O-])nn1Cc1ccc(C(=O)Nc2ccc(Cl)cn2)o1,i,1.9,i,-7.4,·,1.6
O=C(NC1(C(F)(F)F)NC(=O)N(c2ccc(F)c(Cl)c2)C1=O)c1ccncc1 (centres undefined),i,-1.2,i,-13.4,4.5*,0.9
CN1CCN(CC(O)COc2ccc(C34CC5CC(CC(C5)C3)C4)cc2)CC1 (centres undefined),i,20.8,i,-19.3,-1.68,9.3
C=CCNC(=O)c1onc(CSc2ccccn2)c1C(=O)NCC=C,·,-1.7,i,-19.8,0.31,·
CCN(CC)CC#CC(OC)(c1ccccc1)c1ccccc1,i,-0.8,i,-41.0,-0.93,1.2
CCOc1ccc2nc(N3CCCC(C(=O)NCCCN4CCOCC4)C3)sc2c1 (centres undefined),+,-1.2,i,-19.2,-0.08,4.9
CC(C)(C)c1ccc(Cn2c(=N)n(CC(O)c3ccco3)c3ccccc32)cc1 (centres undefined),i,-1.4,·,-14.8,-5.45,9.5*
COc1cc(/C=C2\N=C(c3ccccc3)NNC2=O)cc(OC)c1OC,·,64.6*,i,-23.6,-0.47,·
COc1ccc(NC(=O)/C(C#N)=C\c2ccc(N3CCOCC3)o2)cc1,i,1.7,·,-0.7,·,2.2
C=CC[C@]12C[C@@H](OC)C(=O)C=C1O[C@@H](c1ccc(OC)c(OC)c1)[C@H]2C,·,·,i,·,·,·
Clc1ccc2c(c1)C(C1=NCCN1)c1ccccc1CS2 (centres undefined),i,·,i,-9.2,-0.4,24.1*
CCOc1ccc(N2C(=O)CC(Sc3nnnn3-c3ccccc3)C2=O)cc1 (centres undefined),+,-2.5,i,-22.8,0.05,2.3
COc1ccc(N2CCN(c3ncnc4c3[nH]c3ccccc34)CC2)cc1,i,0.7,i,-18.0,0.73,1.6
C=CCn1c(SCC(=O)Nc2ccccc2OC)nnc1-c1ccccn1,i,-1.3,i,-22.5,·,24.3*
CCn1ncc(/C=N/NC(=O)c2ccc3c(c2)OCO3)c1C,i,5.9,i,-28.1,-0.13,35.8*
O=C(NCCCn1ccnc1)c1ccc(N2CCCCCC2)c([N+](=O)[O-])c1,i,-2.8,i,-21.4,0.09,1.4
Cc1cccc(C(=O)Nc2nnc(COc3ccccc3)s2)c1,+,0.7,i,-1.2,-0.15,2.2
Cc1nn2c(COc3ccc(NC(=O)c4ccccc4Cl)cc3)nnc2c2ccccc12,i,-0.8,i,-6.2,-0.19,17.5*
CN1/C(=C\C=C(/C#N)C(=O)Nc2ccc(Cl)cc2)C(C)(C)c2ccccc21,+,-0.5,?,10.3,·,1.8
CCCCCSc1nnc(N)s1,·,1.6,i,-13.8,0.26,·
COc1ccc(-n2c(=O)c(NC(=O)c3ccccc3)c3n(c2=S)CCCCC3)cc1,+,0.5,i,-11.5,-1.05,1.3
SMILES,Autophagy HCS,b-catenin transl,HSV augment,Furin inhibitor,Insulin prom up,MT stabilize HCS
CCOC(=O)c1[nH]c2c(c1C)C(=O)CC(c1ccco1)C2 (centres undefined),i,117.9*,i,-24.9,-0.51,7.0
CCOC(=O)c1ccc(NC(=O)c2ccc(NS(C)(=O)=O)cc2)cc1,i,-0.4,i,-18.1,0.09,3.0
COCCOC(=O)c1[nH]c2c(c1C)C(=O)CC(c1ccco1)C2 (centres undefined),i,66.3*,i,-4.1,-0.72,9.8
CC(OC(=O)c1ccc2ncsc2c1)C(=O)N1CCCC1 (centres undefined),i,-0.8,i,-6.9,-0.14,5.5
Fc1cccc(-c2cc3nc4c(c(N5CCC6(CC5)OCCO6)n3n2)CCCC4)c1,+,1.8,i,-13.0,-0.81,2.1
Cn1nc2c3ccccc3n(Cc3ccc(F)cc3)c2nc1=S,·,-0.2,i,-21.5,-0.55,·
CC(C)CCC(C(=O)O)C(C)CC(=O)NNC(=O)c1ccco1 (centres undefined),i,-0.1,i,-17.5,-0.09,2.1
C/C(=N\NC(=S)Nc1ccccc1C)c1ccc(O)cc1,i,-1.0,i,-16.1,-0.52,3.4
Cc1cc(/C=C2\NC(=S)N(C)C2=O)ccc1N1CCCC1,+,-0.1,?,-15.6,·,4.4
O=c1c(-c2cccc3ccccc23)[n+]([O-])c2ccccc2n1O,i,-3.5,i,10.4,0.69,2.8
CN(C(=S)NC1CCCCC1)C1(c2ccccc2Cl)CCCCC1=O (centres undefined),+,-1.6,i,-17.8,-0.11,5.2
COc1ccc(/C=N/NC(=O)c2ccc(Cl)cc2Cl)cc1COC(C)=O,i,1.9,·,-17.0,0.83,21.1*
C=CCOc1ccc(/C(O)=C2\C(=O)C(=O)N(CCN(C)C)C2c2cccs2)cc1 (centres undefined),+,-3.4,i,-7.1,0.32,2.3
CN1c2ccccc2C(C)(C)[C@]12C=Cc1cc(O)ccc1O2,i,0.4,·,-4.2,1.57,30.6*
Cc1ccc(C(=O)C2=C(O)C(=O)N(CCN3CCOCC3)C2c2ccccn2)o1 (centres undefined),i,-3.6,i,-10.9,1.09,2.3
CCOc1ccc2nc(N3CCC(C(=O)NCCCN4CCOCC4)CC3)sc2c1,·,0.0,i,-14.1,1.65,·
COc1ccc(-n2c(-c3ccc(Br)cc3)c[n+]3c2CCc2ccccc2-3)cc1,i,-0.7,i,-14.6,-1.98,2.1
Cc1csc(NC(C)c2nc3cc(C(F)(F)F)ccc3n2CCCO)n1 (centres undefined),·,·,i,·,·,·
COc1ccccc1CNC(=O)CN1C(=O)CSc2ccc(S(=O)(=O)N3CCCC3)cc21,i,0.6,i,-30.5,-1.37,3.0
COCCn1c(=NC(=O)c2cc(-c3cccs3)nc3ccccc23)sc2cc(S(N)(=O)=O)ccc21,i,2.3,i,3.8,-2.12,3.4
Cc1ccc(C2Oc3ccccc3C3=C2C(c2cccs2)n2ncnc2N3)cc1 (centres undefined),i,16.3,i,-2.6,1.46,32.4*
COC(=O)C1=C(C(=O)OC)[C@@H]2Nc3ccccc3[C@@]23C[C@@H](C(=O)OC)N(C(=O)c2ccco2)C3=N1,·,·,i,·,·,·
